For data set [1], the system named is INS-1E cells. The data set can be described thus: C1-BODIPY-C12 fatty acid uptake inhibition in INS-1E pancreatic β-cells. The class given is cell-based. The conditions noted are these: read-out: IC50, inhibition of C1-BODIPY-C12 uptake. The procedure, abridged: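 INS-1E cells kept in RPMI 1640 with 5 % FBS, 1 mM pyruvate, 50 μM 2-mercaptoethanol and 10 mM HEPES at 37 °C, 5 % CO2. Seeded at 2x10^5 cells/well on collagen and used after 96 h. C1-BODIPY-C12 uptake read as cell-associated fluorescence at 485/528 nm against test compound concentration. IC50 by non-linear dose-response fit; 3 experiments in triplicate, mean ± SE.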

For data set [2], the system named is cell lines that are models for intestines, liver, muscle and pancreas. The data set can be described thus: Fatty acid uptake inhibition, summary over cell lines. The class given is cell-based. As to conditions: read-out: IC50, inhibition of fatty acid uptake.
In data set [3] the test system is HepG2 cells. In words: Nuclear integrity. The class given is cell-based. The conditions noted are these: PA 0-500 μM, Grassofermata 0-50 μM.
Data set [4] has as its system HepG2 cells. The data set can be described thus: Uptake of BODIPY FL-C16 and BODIPY FL-C5 in HepG2 cells. It is filed as cell-based.
For the next data set, the system named is C57BL/6 male mice. The data set can be described thus: Inhibition of 13C-oleate absorption in mice. The class given is in vivo. The conditions noted are these: single oral dose 300 mg/kg, 6 hrs post-label administration. The procedure, abridged: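 Male C57BL/6 mice, 12 per group, fasted 12 h and given tyloxapol 500 mg/kg i.p. Gavaged with test compound 300 mg/kg in flaxseed oil or with oil alone. After 1 h, received flaxseed oil containing 500 mg/kg 13C-oleate. Plasma collected at 0.5, 2 and 6 h, Folch-extracted with nonadecanoic acid as internal standard. GC-MS in SIM mode, m/z 296 (12C) and 314 (13C oleate methyl ester). Mean ± SE of 10–12 mice.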

The next data set concerns C2C12 cells. The data set can be described thus: C1-BODIPY-C12 fatty acid uptake inhibition in C2C12 myocytes. It is filed as cell-based. The conditions noted are these: Mus musculus, C2C12, read-out: IC50, inhibition of C1-BODIPY-C12 uptake. The essentials:
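C2C12 mouse myoblasts grown in DMEM with 10 % FBS and 2 mM L-glutamine at 37 °C, 5 % CO2. Differentiated for 96 h at 8x10^4 cells/well in DMEM with 10 % horse serum. Uptake of fluorescent C1-BODIPY-C12 read as cell-associated fluorescence at ex/em 485/528 nm across a range of test compound concentrations. IC50 from non-linear dose-response regression; 3 experiments in triplicate, mean ± SE.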

The nature of data set [5]: Grassofermata level in mouse plasma. The conditions noted are these: male, C57BL/6, mouse, oral, 300 mg/kg. The class given is in vivo, mice. The procedure, abridged:
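Male C57BL/6 mice, 10 weeks old, in groups of 12, fasted 12 h and given tyloxapol 500 mg/kg i.p. They then received test compound 300 mg/kg in flaxseed oil by gavage, followed 1 h later by a 13C-oleate bolus. Plasma (EDTA) taken 0.5, 2 and 6 h after oleate. Plasma mixed with acetonitrile containing an analogue internal standard, acidified with TFA and centrifuged. Analysed by LC-MS/MS (C18, 457.1→411.1) against a 0.09–3.3 ng/μl standard curve.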

For data set [6], the system named is primary mouse hepatocytes. In words: Palmitate-induced lipid accumulation. It is filed as cell-based, mice. The conditions noted are these: 50 μM compound, each concentration of PA (0-500 μM). The procedure, abridged:
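Hepatocytes isolated from 10–12-week 129S1/SvImJ mice and plated on collagen at 1.5x10^4 cells/well in DMEM with FBS, glucagon, hydrocortisone, EGF and insulin. Treated after 4–5 h of attachment with BSA-conjugated palmitate (0–500 μM, 2.5:1) with or without test compound (0–50 μM). Lipid measured by 30 μM Nile Red, 30 min at 37 °C, 485/590 nm. AFU per 10^6 cells; 3 experiments in triplicate.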

The subject of another data set is human adipocytes. In words: C1-BODIPY-C12 fatty acid uptake inhibition in primary human adipocytes. It is filed as cell-based. The conditions noted are these: read-out: IC50, inhibition of C1-BODIPY-C12 uptake. The procedure, abridged: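 Primary human preadipocytes seeded at 1.5x10^4 cells/well in alpha-MEM with 10 % FBS. Differentiated for 6 days with 540 μM IBMX plus 1 μM rosiglitazone, then kept without them until lipid droplets appeared. C1-BODIPY-C12 uptake read as cell-associated fluorescence at 485/528 nm across test compound concentrations. IC50 by non-linear dose-response fit; 3 experiments in triplicate.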

For data set [7], the system named is HepG2 cells. The data set can be described thus: Palmitate-induced lipid accumulation. It is filed as cell-based. As to conditions: 50 μM compound, each concentration of PA (0-500 μM), 24 hrs.
The subject of data set [8] is HepG2 cells. In words: C1-BODIPY-C12 uptake in HepG2 cells. It is filed as cell-based. The essentials: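 Inhibition kinetics in HepG2 cells using 7 test compound concentrations (1.25–15 μM) and 4 C1-BODIPY-C12 concentrations (2.5–10 μM). The plate reader's injectors dispensed compound, then added substrate at timed intervals. Initial uptake rates measured over 90 s by fluorescence. Best-fit inhibition model chosen by enzyme-kinetics analysis; points are mean with SD.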

The test system of data set [9] is primary mouse hepatocytes. In words: Nuclear integrity. The class given is cell-based, mice. The conditions noted are these: primary murine hepatocytes; PA 0-500 μM, Grassofermata 0-50 μM.
The test system of data set [10] is INS-1E cells. In words: Palmitate-induced lipid accumulation. The class given is cell-based. The conditions noted are these: 50 μM compound, each concentration of PA (0-500 μM), 24 hrs. The essentials: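 INS-1E cells, 96 h after plating, treated for 24 h with BSA-conjugated palmitate (0–500 μM, 2.5:1 PA:BSA) with or without test compound (0–50 μM). Stained with 30 μM Nile Red for 30 min at 37 °C and read at ex/em 485/590 nm. Results as AFU per 10^6 cells; 3 experiments in triplicate.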

The test system of data set [11] is INS-1E cells. In words: Nuclear integrity. The class given is cell-based. As to conditions: PA 0-500 μM, Grassofermata 0-50 μM.
The test system of data set [12] is Caco-2 cells. In words: Uptake of BODIPY FL-C16 and BODIPY FL-C5 in Caco-2 cells. The class given is cell-based, human.
The subject of data set [13] is Caco-2 cells. The conditions noted are these: 100 μM; cited from earlier work.
Another data set concerns HsFATP2. The conditions noted are these: 80 μM; yeast expressing HsFATP2; cited from earlier work.

Results on 4 compounds are retold here after PMC4589248 (Biochemical and biophysical research communications, 2015).

The term IC50 denotes the concentration that gives 50% inhibition. `O=c1cc(-c2ccc([N+](=O)[O-])cc2)[nH]c2c(-c3ccc(Cl)cc3)c(Cc3ccccc3)nn12` [Grassofermata, 2-benzyl-3-(4-chlorophenyl)-5-(4-nitrophenyl)pyrazolo[1,5-a]pyrimidin-7(4H)-one]: the concentration for half-maximal inhibition (IC50) was 8.3 µM in the data set with INS-1E cells [1]; 8 to 11 µM in data set [2]; 17.3 ± 2.5 µM in the data set on HepG2 cells [4] (Homo sapiens, HepG2, read-out: IC50, inhibition of BODIPY FL-C16 uptake); 10.6 µM in the data set on C2C12 cells; 58.2 µM in the data set with human adipocytes; 13.5 ± 1.1 µM in the data set on Caco-2 cells [12] (Homo sapiens, Caco-2, read-out: IC50, inhibition of BODIPY FL-C16 uptake). Besides, the “DAPI staining (nuclear integrity)” value (with HepG2 cells [3]; in [9]; in the data set on INS-1E cells [11]) was “reduced DAPI staining of cells in a dose dependent manner” each time. The “effect on transport of BODIPY FL-C5” value in the data set on HepG2 cells [4] (HepG2, medium chain FA analog) is “did not affect”; in the data set with Caco-2 cells [12] (Caco-2, medium chain FA analog), “did not affect”. Further, the “reduction of the levels of labeled oleate in plasma” value with C57BL/6 male mice is 37%. This compound gave a concentration at 0.5 h in data set [5] of 2100 ± 600 ng/mL. The compound further displayed a concentration at 2 h in [5] of 3400 ± 700 ng/mL. The compound also returned a concentration at 6 h in data set [5] of 2900 ± 700 ng/mL. For the same compound, the “accumulation of lipid (Nile Red)” value (in [6]; with HepG2 cells [7]; in the data set with INS-1E cells [10]) was “significantly reduced” in each case. The “mechanism of inhibition of C1-BODIPY-C12 uptake” value with HepG2 cells [8] (HepG2, Grassofermata 1.25-15 μM, C1-BODIPY-C12 2.5-10 μM) is listed as “non-competitive mechanism of inhibition”.

As for `CCCCCCCCCCC[C@@H](C[C@@H]1OC(=O)[C@H]1CCCCCC)OC(=O)[C@H](CC(C)C)NC=O` [Orlistat, reference compound], the “effect on C1-BODIPY-C12 uptake” value in the data set on HepG2 cells [8] (standard FA transport assay, cell line not stated for Orlistat) is on record as “no effect”.

In the case of `CN(C)CCCN1c2ccccc2Sc2ccc(Cl)cc21` [chlorpromazine], the “inhibition of FA uptake” value in the data set on Caco-2 cells [13] was 30–50%. The “inhibition of C1-BODIPY-C12 uptake” value with HsFATP2 is “intermediate levels of inhibition”.

As to `CN1CCN(C2=Nc3cc(Cl)ccc3Nc3ccccc32)CC1` [clozapine, Clozapine], the “inhibition of FA uptake” value with Caco-2 cells [13] is 30–50%. The “inhibition of C1-BODIPY-C12 uptake” value in the data set with HsFATP2 is reported as “intermediate levels of inhibition”.
